Results collected from several papers.
Lines come from different studies, so protocols differ.
Target: MAP kinase-interacting serine/threonine-protein kinase 1 (MKNK1, Homo sapiens, UniProt Q9BUB5)

The remaining binding of N#CC1(c2ccccn2)CCN(Cc2cc(C(=O)O)c(=O)n3ccccc23)CC1 is reported as 85% (cell-free assay; competition with immobilised ligand; 1 µM).
The remaining binding of Cc1nn(C)cc1-c1nc2c(N3CCN(Cc4ccc(Cl)cc4)CC3)c(Cl)cnc2[nH]1 is reported as 100% (binding; competition with immobilised ligand; 1 µM).
COc1ncccc1-c1cnn2ccc(N3CCN(C(=O)OC(C)C)CC3)nc12 has a remaining binding of 100% (binding; competition with immobilised ligand; 1 µM).
COc1cc(Nc2ncc(F)c(Nc3ccc4c(n3)NC(=O)C(C)(C)O4)n2)cc(OC)c1OC gave an inhibition of 9% (binding; competition with immobilised ligand; 10 µM).
O=c1[nH]c2ccccc2n1C1CCN(Cc2ccc(-c3[nH]c4cc5ncnc5cc4nc3-c3ccccc3)cc2)CC1 has a remaining signal of 104% (cell-free assay; 0.5 µM).
With Cn1cncc1[C@](O)(COc1ccc(C#N)cc1-c1ccc(OC(F)(F)F)cc1)c1ccc(C#N)cc1 the remaining binding was 68% (cell-free assay; competition with immobilised ligand; 1 µM).
With Nc1ncc(-c2nc(N3CCOCC3)nc(N3CCOCC3)n2)c(C(F)F)n1 the remaining binding was 45% (binding; competition with immobilised ligand; 10 µM).
CC(C)(C)c1cc(C=C(C#N)C#N)cc(Br)c1O has a remaining activity of 95.9% (enzyme activity; inhibitor; 0.5 µM).
